Active and inactive are the calls of the source. Cut-off read from the data, not from the text of the source, unless noted: active = inhibition above about 31%; inactive = the rest.

For orientation: viability means a read-out of living cells in per cent, often relative to untreated cells. One may read the inhibition as the change of the read-out against control, counted positive when it falls.

Test [1] in a line: HUVEC growth inhibition – cell-based, human, primary screen (AID 575;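 active = viability at or below 30% in both replicate assays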;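 note: 100% = median of untreated cell wells with 0.1% DMSO on each plate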). The note with it: HUVEC proliferation, CellTiter-Glo luminescence, 72 h; at 10 µM; stronger effect = lower value. An outline of the steps: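 Timing: 72 h treatment at 37 °C; material: HUVEC primary cells; technique: CellTiter-Glo luminescence measuring cellular ATP; controls: vehicle and MePR control wells; measure: percent of median DMSO-control luminescence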
For orientation: ATP-based viability assays read luminescence as a measure of living cells.

Test [2] can be described thus: growth inhibitors of H69AR lung tumor, primary screen, human, duplicate replicates (AID 580;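 active = viability at or under a set limit in both replicates, limit being median viability minus 3 SD, cut at about 48% in these data, passing the limit was not always enough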;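 note: 100% = mean luminescence of untreated wells and 0% = no signal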). The note with it: H69AR lung tumor cells viability, ATP luminescence, 72 h; at 10 µM; stronger effect = lower value.
Test [3] in a line: reversal of MRP1-mediated doxorubicin resistance, pilot screen, H69AR cells, doxorubicin co-treatment (AID 601;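 active = viability loss from added drug above about 55%, and viability with drug at most 40%, in both replicates, limit read from the data, passing the limit was not always enough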). The note with it: CellTiter-Glo, 72 h, at 10 µM; for differential viability (reversal): stronger effect = higher value.
Test [4] can be described thus: 384-well plate pilot, post-Golgi transport modulator project, inhibition of yeast transport mutant growth (AID 636). The settings on record: absorbance 615 nm, about 18 h, stronger effect = higher value.
Test [5] can be described thus: growth suppression of yeast trafficking mutant, preliminary HTS, modulators of trafficking downstream of Golgi apparatus project, 1536-format plate, OD 615 nm (AID 637; in the data active = inhibition above about 30%). The note with it: yeast transport mutant growth, absorbance 615 nm, 18 h; stronger effect = higher value.
[6] abbreviates: H69AR cells + 2 uM doxorubicin, measured here: viability with 2 uM doxorubicin, stronger effect = lower value.
Setting [7] is: H69AR cells, compound alone cytotoxicity.

Take `COC(=O)Cn1c2ccccc2c2nc(C)sc21`: the viability in test [1] was 87.2% (inactive); in test [2], 92.7% (inactive); in test [3] (setting [6]) it was 91.5%; in test [3] (setting [7]), 92.7%. Also, in test [3] (H69AR cells + 2 uM doxorubicin), the differential viability (reversal) was 1.14% (inactive). For the same compound, the inhibition in test [4] was -0.8% (inactive); in test [5], -3.65% (inactive).

On to `CCc1c(C(=O)Nc2cc(C)ccc2OC)[nH]c(C)c1C(C)=O`, for which the viability in test [1] is 45.3% (inactive); in test [2], 82% (inactive); in test [3] (setting [6]), 83.5%; in test [3] (setting [7]) it was 82%. The differential viability (reversal) in test [3] (H69AR cells + 2 uM doxorubicin) is -1.42% (inactive). Further, the inhibition was -2.8% (inactive) in test [4] and 14.3% (inactive) in test [5].

With `CCOC(=O)c1sc(NC(=O)CSc2nc3c(cc2C#N)CCC3)c(C#N)c1C`, the viability was 74.7% (inactive) in test [1], 91.1% (inactive) in test [2], 99.5% in test [3] (setting [6]) and 91.1% in test [3] (setting [7]). Moreover, in test [3] (H69AR cells + 2 uM doxorubicin), the differential viability (reversal) is -8.41% (inactive). Besides, the inhibition was -5% (inactive) in test [4] and -0.32% (inactive) in test [5].

Regarding `CCn1c(Cc2ccccc2)nnc1SCC(=O)Nc1ccc(N2CCOCC2)c(Cl)c1`, the viability in test [1] is 101% (inactive); in test [2] it was 93.8% (inactive); in test [3] (setting [6]), 102%; in test [3] (setting [7]), 93.8%. Besides, in test [3] (H69AR cells + 2 uM doxorubicin), the differential viability (reversal) is -8.62% (inactive). The values for the inhibition in test [4] and in test [5] were -4.67% (inactive) and 3.02% (inactive), respectively.

With `CCn1c(SCC(=O)NCCc2ccc(Cl)cc2)nnc1-c1cccs1`, the viability was 87.7% (inactive) in test [1], 98.9% (inactive) in test [2], 94.3% in test [3] (setting [6]) and 98.9% in test [3] (setting [7]). The differential viability (reversal) in test [3] (H69AR cells + 2 uM doxorubicin) is 4.62% (inactive). The values for the inhibition in test [4] and in test [5] were 4.03% (inactive) and 3.17% (inactive), respectively.

As to `CON(C)c1nc(Oc2ccc(=O)[nH]n2)nc(N(C)C)n1`, the viability in test [1] was 87.6% (inactive); in test [2], 97.9% (inactive); in test [3] (setting [6]) it was 86.2%; in test [3] (setting [7]) it was 97.9%. For the same compound, the differential viability (reversal) in test [3] (H69AR cells + 2 uM doxorubicin) was 11.8% (inactive). The inhibition in test [4] was -4.4% (inactive); in test [5], 4.44% (inactive).

With `CN1CCN(S(=O)(=O)c2ccc(NC(=O)c3ccc(F)cc3)cc2)CC1`, the viability in test [1] is 94.2% (inactive); in test [2] it was 96.8% (inactive); in test [3] (setting [6]) it was 88.9%; in test [3] (setting [7]), 96.8%. The differential viability (reversal) in test [3] (H69AR cells + 2 uM doxorubicin) was 7.89% (inactive). Besides, the inhibition was -4% (inactive) in test [4] and -5.08% (inactive) in test [5].

For the compound `CC(=O)Nc1ccc(NC(=O)c2ccccc2F)cc1`, the viability in test [1] is 110% (inactive); in test [2] it was 108% (inactive); in test [3] (setting [6]), 92.2%; in test [3] (setting [7]) it was 108%. For the same compound, the differential viability (reversal) in test [3] (H69AR cells + 2 uM doxorubicin) was 16.1% (inactive). The inhibition in test [4] was -1.82% (inactive); in test [5] it was -4.13% (inactive).

On to `CCOc1ccc2cc(C#N)c(SCC(=O)N3CCC(C)CC3)nc2c1`, for which the viability in test [1] is 43.5% (inactive); in test [2] it was 34.4% (active); in test [3] (setting [6]) it was 33.9%; in test [3] (setting [7]) it was 34.4%. For the same compound, in test [3] (H69AR cells + 2 uM doxorubicin), the differential viability (reversal) is 0.44% (inactive). The inhibition in test [4] was -8.8% (inactive); in test [5], -1.11% (inactive).

On to `Nc1nc(Nc2ccc(Cl)cc2Cl)nc(C(F)(F)F)n1`, for which the viability in test [1] was 73.9% (inactive); in test [2] it was 89.8% (inactive); in test [3] (setting [6]) it was 78%; in test [3] (setting [7]), 89.8%. Besides, in test [3] (H69AR cells + 2 uM doxorubicin), the differential viability (reversal) is 11.7% (inactive). In addition, the figures for the inhibition in test [4] and in test [5] were -5.6% (inactive) and 11.3% (inactive), respectively.

Take `COCCCNC(=O)CC(NS(=O)(=O)c1ccc(Cl)cc1)c1ccco1` (stereo not given): the viability was 106% (inactive) in test [1], 87.5% (inactive) in test [2], 84.6% in test [3] (setting [6]) and 87.5% in test [3] (setting [7]). For the same compound, the differential viability (reversal) in test [3] (H69AR cells + 2 uM doxorubicin) was 2.94% (inactive). For the same compound, the inhibition in test [4] was -0.91% (inactive); in test [5] it was -3.02% (inactive).

With `CCN1C(=O)/C(=C/N2CCc3ccccc32)SC1=S`, the viability is 98.3% (inactive) in test [1], 58.5% (inactive) in test [2], 61.9% in test [3] (setting [6]) and 58.5% in test [3] (setting [7]). Also, in test [3] (H69AR cells + 2 uM doxorubicin), the differential viability (reversal) was -3.35% (inactive). The inhibition in test [4] is -2.63% (inactive); in test [5], 0.95% (inactive).

For the compound `CC1(c2ccncc2)Nc2ccccc2-c2nc3ccccc3n21` (stereo not given), the viability in test [1] was 92.4% (inactive); in test [2] it was 99.2% (inactive); in test [3] (setting [6]) it was 101%; in test [3] (setting [7]) it was 99.2%. Besides, the differential viability (reversal) in test [3] (H69AR cells + 2 uM doxorubicin) is -2.33% (inactive). Also, the inhibition is -1.45% (inactive) in test [4] and -0.95% (inactive) in test [5].

Consider `O=C(Nc1ccc(Cl)c(Cl)c1)Nc1cc(C(=O)N2CCOCC2)ccc1N1CCCCC1`, for which the viability is 105% (inactive) in test [1], 95.9% (inactive) in test [2], 91.8% in test [3] (setting [6]) and 95.9% in test [3] (setting [7]). The differential viability (reversal) in test [3] (H69AR cells + 2 uM doxorubicin) is 4.12% (inactive). The inhibition in test [4] was -4.08% (inactive); in test [5], -2.22% (inactive).

For `CC(NS(=O)(=O)c1ccc(OCC(=O)N2CCOCC2)c(Cl)c1)c1ccccc1` (stereo not given), the viability is 94.9% (inactive) in test [1], 94.7% (inactive) in test [2], 94.4% in test [3] (setting [6]) and 94.7% in test [3] (setting [7]). The differential viability (reversal) in test [3] (H69AR cells + 2 uM doxorubicin) is 0.355% (inactive). In addition, the values for the inhibition in test [4] and in test [5] were -6.53% (inactive) and 4.76% (inactive), respectively.

Regarding `O=c1cc(CSc2nnnn2-c2ccccc2)nc2scc(-c3ccccc3)n12`, the viability was 92% (inactive) in test [1], 101% (inactive) in test [2], 93.9% in test [3] (setting [6]) and 101% in test [3] (setting [7]). Besides, in test [3] (H69AR cells + 2 uM doxorubicin), the differential viability (reversal) was 6.61% (inactive). Also, the inhibition in test [4] is 0.13% (inactive); in test [5] it was -7.62% (inactive).

As to `COCCN(CC(=O)Nc1ccccc1C)S(=O)(=O)c1ccc(S(=O)(=O)N2CCCC2)cc1`, the viability in test [1] was 101% (inactive); in test [2] it was 95.7% (inactive); in test [3] (setting [6]), 91.5%; in test [3] (setting [7]) it was 95.7%. Besides, the differential viability (reversal) in test [3] (H69AR cells + 2 uM doxorubicin) is 4.26% (inactive). The inhibition was -7.2% (inactive) in test [4] and 4.13% (inactive) in test [5].

In the case of `CCCN(CCC)CCNS(=O)(=O)c1ccc2c(c1)oc(=O)n2C`, the viability in test [1] was 97.1% (inactive); in test [2] it was 105% (inactive); in test [3] (setting [6]), 92.5%; in test [3] (setting [7]), 105%. Also, the differential viability (reversal) in test [3] (H69AR cells + 2 uM doxorubicin) is 12.9% (inactive). Besides, the inhibition in test [4] is -2.27% (inactive); in test [5] it was -2.06% (inactive).

Consider `CN1CCN(c2nc(-c3ccncc3)nc3ccccc23)CC1`, for which the viability in test [1] was 78.3% (inactive); in test [2], 78.3% (inactive); in test [3] (setting [6]), 28.8%; in test [3] (setting [7]), 78.3%. The differential viability (reversal) in test [3] (H69AR cells + 2 uM doxorubicin) was 49.5% (inactive). Moreover, the inhibition in test [4] is -5.47% (inactive); in test [5] it was 1.75% (inactive).

`CC1(C)CC(=O)C=C(NCCN2CCN(C(=O)Nc3ccccc3)CC2)C1`: the viability is 103% (inactive) in test [1], 96.4% (inactive) in test [2], 89.8% in test [3] (setting [6]) and 96.4% in test [3] (setting [7]). Moreover, the differential viability (reversal) in test [3] (H69AR cells + 2 uM doxorubicin) is 6.64% (inactive). Further, the values for the inhibition in test [4] and in test [5] were -5.07% (inactive) and 3.97% (inactive), respectively.

Source of the values: PubChem BioAssay.
